From the array DNA melting data of Ke et al. (doi:10.1101/2024.01.08.574731) come the findings set out here.

Data set [1] is described as follows: folding enthalpy; higher = less favourable; fluorescence melt of hairpins on a sequencing array, two-state fit. Conditions: sodium 0.088 M. The procedure, abridged:
(§1)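 Bootstrapped two-state fits yielded melting temperature and folding enthalpy for library hairpins. Cy3 fluorescence, with annealed Cy3 and quencher oligos, was imaged on a sequenced MiSeq flow cell in 50 mM Na-HEPES pH 8.0, 25 mM NaCl in 2.5 °C steps up to 60 °C, and normalised to pre-quench Cy3 and to control constructs. Four replicates were combined by inverse variance, and fitted temperatures were raised by 9.35 °C to match UV melts.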

A short description of data set [2]: melting temperature; fluorescence melt of hairpins on a sequencing array, two-state fit, raised by 9.35 °C to match UV melts. Conditions: sodium 0.088 M. The procedure, abridged:
as §1

With GCTTGACGAAAGTCTAGC (((.(((....))).))), the folding enthalpy in data set [1] is -35.2 kcal/mol. For the same sequence, the Tm in data set [2] turned out to be 55.2 °C.

With GCTTGAGGAAACTTGAGC (((..((....))..))), the folding enthalpy in data set [1] was -16.7 kcal/mol. For the same sequence, the Tm in data set [2] was determined as 33.8 °C.

As to GCTTGCGAAAGCAATAGC ((((((....)))..))), the folding enthalpy in data set [1] was -15.3 kcal/mol. Further, the Tm in data set [2] came out at 47.1 °C.

Consider GCTTGGCGAAAGCAGAGC (((..((....))..))), for which the folding enthalpy in data set [1] is -18.2 kcal/mol. Also, the Tm in data set [2] was 54 °C.

GCTTGGCGAAAGCCAGGC ((.((((....)))).)): the folding enthalpy in data set [1] is -23.5 kcal/mol. Besides, the Tm in data set [2] was 66.4 °C.

Turning to GCTTGGCGAAAGCCCAGC (((.(((....))).))), the folding enthalpy in data set [1] is -36.6 kcal/mol. For the same sequence, the Tm in data set [2] is 51.2 °C.

Consider GCTTGGCGAAAGCCGGGC ((..(((....)))..)), for which the folding enthalpy in data set [1] is -20.6 kcal/mol. Besides, the Tm in data set [2] stood at 59.2 °C.

With GCTTGGCGAAAGCCTAGC (((.(((....))).))), the folding enthalpy in data set [1] is -41.9 kcal/mol. Further, in data set [2], the Tm was determined as 57.6 °C.

With GCTTGGCGAAAGCGAAGC ((((.((....)).)))), the folding enthalpy in data set [1] was -18.6 kcal/mol. Besides, the Tm in data set [2] is 60.4 °C.

GCTTGGCGAAAGCGACGC ((.(.((....)).).)): in data set [1], the folding enthalpy is -13.2 kcal/mol. Besides, the Tm in data set [2] was 45.5 °C.

Regarding GCTTGGCGAAAGCGAGGC ((.(.((....)).).)), in data set [1], the folding enthalpy was -15.3 kcal/mol. Moreover, the Tm in data set [2] worked out at 43.3 °C.

Take GCTTGGCGAAAGCGATGC ((.(.((....)).).)): in data set [1], the folding enthalpy was -14.3 kcal/mol. Further, the Tm in data set [2] came to 45 °C.

On to GCTTGGCGAAAGCGGAGC (((..((....))..))), for which the folding enthalpy in data set [1] is -16.8 kcal/mol. Further, in data set [2], the Tm came out at 48.6 °C.

Consider GCTTGGCGAAAGCTAGGC ((.(.((....)).).)), for which, in data set [1], the folding enthalpy is -17 kcal/mol. In addition, the Tm in data set [2] was determined as 44.6 °C.

Consider GCTTGGCGAAAGCTCAGC (((..((....))..))), for which the folding enthalpy in data set [1] was -15.2 kcal/mol. Also, the Tm in data set [2] came out at 41.1 °C.

For GCTTGGGGAAACCCAAAC (.(((((....))))).), the folding enthalpy in data set [1] was -14.5 kcal/mol. The Tm in data set [2] is 39.3 °C.

GCTTGTGAAAACAAGC ((((((....)))))): the folding enthalpy in data set [1] was -34.3 kcal/mol. For the same sequence, the Tm in data set [2] was determined as 63.5 °C.

As for GCTTGTGGAAACACAAGC (((((((....))))))), the folding enthalpy in data set [1] was -39.9 kcal/mol. In data set [2], the Tm is 63.9 °C.

Take GCTTGTGGAAACGTAAGC ((((..(....)..)))): the folding enthalpy in data set [1] is -17.7 kcal/mol. In addition, the Tm in data set [2] is 36.6 °C.

Regarding GCTTGTTCGAAAGAAAGC (((..(((....)))))), the folding enthalpy in data set [1] was -16.2 kcal/mol. The Tm in data set [2] was found to be 26.5 °C.

Turning to GCTTTAGAAATAAAGC ((((((....)))))), the folding enthalpy in data set [1] was -31.4 kcal/mol. Also, the Tm in data set [2] came out at 45.1 °C.

For the sequence GCTTTAGGAAACCAAAGC (((((.(....).))))), the folding enthalpy in data set [1] was -28.3 kcal/mol. Besides, the Tm in data set [2] came to 35.4 °C.

For the sequence GCTTTCCGAAAGGAAGC (((.(((....)))))), the folding enthalpy in data set [1] was -21.1 kcal/mol. Also, in data set [2], the Tm amounted to 52.3 °C.

On to GCTTTCGAAAGAAAAGC ((((((....))).))), for which the folding enthalpy in data set [1] was -31.3 kcal/mol. For the same sequence, in data set [2], the Tm came out at 46.6 °C.

As to GCTTTCGAAAGAACTAGC ((((((....)))..))), the folding enthalpy in data set [1] is -12.3 kcal/mol. Further, the Tm in data set [2] was 25.4 °C.

Take GCTTTCGAAAGAATAGC ((((((....))).))): in data set [1], the folding enthalpy was -23.9 kcal/mol. Also, the Tm in data set [2] came to 38.2 °C.

As for GCTTTCGGAAACGAAAGC (((((((....))))))), the folding enthalpy in data set [1] is -43.1 kcal/mol. In data set [2], the Tm turned out to be 68 °C.

Take GCTTTCGGAAACGAGAGC (((.(((....))).))): the folding enthalpy in data set [1] was -47 kcal/mol. In data set [2], the Tm was determined as 49.1 °C.

On to GCTTTGACGAAAGTCAGC (((..(((....)))))), for which the folding enthalpy in data set [1] is -12 kcal/mol. For the same sequence, the Tm in data set [2] was found to be 33.2 °C.

In the case of GCTTTGCCGAAAGGCAGC (((..(((....)))))), the folding enthalpy in data set [1] was -8.46 kcal/mol. For the same sequence, in data set [2], the Tm stood at 35.8 °C.

GCTTTGCGAAAGCAAGC (((.(((....)))))): in data set [1], the folding enthalpy is -15.2 kcal/mol. For the same sequence, the Tm in data set [2] was determined as 53.2 °C.

GCTTTGCGAAAGCAATGC ((.((((....)))).)): in data set [1], the folding enthalpy was -27.5 kcal/mol. Besides, in data set [2], the Tm is 60.9 °C.

On to GCTTTGCGAAAGCAGAGC (((.(((....))).))), for which, in data set [1], the folding enthalpy was -43.8 kcal/mol. Besides, the Tm in data set [2] amounted to 56.5 °C.

For the sequence GCTTTGCGAAAGCATCGC ((..(((....)))..)), in data set [1], the folding enthalpy was -13.7 kcal/mol. For the same sequence, the Tm in data set [2] stood at 48.7 °C.

With GCTTTGCGAAAGCATTGC ((..(((....)))..)), the folding enthalpy in data set [1] was -19.3 kcal/mol. Besides, the Tm in data set [2] came to 40.9 °C.

As to GCTTTGGAAACAAAGC ((((((....)))))), the folding enthalpy in data set [1] was -38.1 kcal/mol. Moreover, the Tm in data set [2] worked out at 57.4 °C.
